Source: ChEMBL document CHEMBL3769396 (J Med Chem, 2016)

What was measured:
Histone deacetylase 1 [1] = target: T1, Histone deacetylase 1 (Homo sapiens, UniProt Q13547); assay: Inhibition of human HDAC1 using (Z-(Ac)Lys-AMC) as substrate after 90 mins by fluorescence analysis
[2] = target: T2, Protein deacetylase HDAC6 (Homo sapiens, UniProt Q9UBN7); assay: Inhibition of human HDAC6 using (Z-(Ac)Lys-AMC) as substrate after 90 mins by fluorescence analysis
T2 sequence (Q9UBN7 whole entry): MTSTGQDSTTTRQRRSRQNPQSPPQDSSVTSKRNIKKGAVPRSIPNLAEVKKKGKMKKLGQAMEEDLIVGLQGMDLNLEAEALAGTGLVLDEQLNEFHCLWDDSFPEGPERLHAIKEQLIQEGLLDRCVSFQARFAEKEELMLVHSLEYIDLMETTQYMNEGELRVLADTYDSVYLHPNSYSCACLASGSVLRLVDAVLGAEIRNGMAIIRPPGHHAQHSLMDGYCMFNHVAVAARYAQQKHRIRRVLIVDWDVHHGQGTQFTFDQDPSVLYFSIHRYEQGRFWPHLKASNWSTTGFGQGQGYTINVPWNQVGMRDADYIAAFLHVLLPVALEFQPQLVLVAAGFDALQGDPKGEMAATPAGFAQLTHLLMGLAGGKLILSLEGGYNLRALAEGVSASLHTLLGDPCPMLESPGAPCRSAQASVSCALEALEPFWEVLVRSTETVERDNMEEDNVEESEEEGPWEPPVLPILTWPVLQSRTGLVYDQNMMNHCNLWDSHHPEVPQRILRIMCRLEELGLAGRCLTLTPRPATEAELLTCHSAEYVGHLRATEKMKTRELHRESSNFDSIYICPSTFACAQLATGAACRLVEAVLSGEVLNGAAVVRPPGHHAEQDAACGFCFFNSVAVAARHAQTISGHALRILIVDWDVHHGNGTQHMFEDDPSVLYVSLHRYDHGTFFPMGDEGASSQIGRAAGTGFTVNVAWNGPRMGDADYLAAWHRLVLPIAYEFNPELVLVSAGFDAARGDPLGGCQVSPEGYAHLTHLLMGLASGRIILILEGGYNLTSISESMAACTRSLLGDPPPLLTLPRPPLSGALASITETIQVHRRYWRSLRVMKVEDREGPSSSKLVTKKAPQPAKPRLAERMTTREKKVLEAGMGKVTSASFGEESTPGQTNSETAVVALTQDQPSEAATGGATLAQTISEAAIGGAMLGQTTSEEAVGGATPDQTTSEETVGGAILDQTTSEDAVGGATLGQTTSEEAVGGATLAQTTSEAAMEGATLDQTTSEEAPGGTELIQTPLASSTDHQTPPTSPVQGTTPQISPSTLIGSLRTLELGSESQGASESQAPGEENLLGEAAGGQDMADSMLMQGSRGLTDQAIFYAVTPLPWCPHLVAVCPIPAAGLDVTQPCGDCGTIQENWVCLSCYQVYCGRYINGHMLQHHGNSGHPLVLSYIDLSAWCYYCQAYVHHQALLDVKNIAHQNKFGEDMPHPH

Histone deacetylase 8 = target: T3, Histone deacetylase 8 (Homo sapiens, UniProt Q9BY41); assay: Inhibition of human HDAC8 using Z-L-Lys([…]-trifluoroacetyl)-AMC as substrate after 90 mins by fluorescence analysis
T3 sequence (Q9BY41 whole entry): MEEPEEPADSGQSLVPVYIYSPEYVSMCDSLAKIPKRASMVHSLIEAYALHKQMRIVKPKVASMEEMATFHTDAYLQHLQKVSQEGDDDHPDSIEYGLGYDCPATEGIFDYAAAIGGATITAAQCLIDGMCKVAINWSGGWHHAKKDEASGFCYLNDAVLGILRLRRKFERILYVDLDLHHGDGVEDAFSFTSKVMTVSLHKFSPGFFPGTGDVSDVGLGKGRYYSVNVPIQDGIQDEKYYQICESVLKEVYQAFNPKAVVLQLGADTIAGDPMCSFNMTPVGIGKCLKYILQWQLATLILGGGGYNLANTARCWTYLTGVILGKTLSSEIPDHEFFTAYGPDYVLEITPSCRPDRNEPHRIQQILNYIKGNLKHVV

[3] = Cytotoxicity against human HL60 cells after 72 hrs by cell titre 96 aqueous cell proliferation assay; format: functional, HL-60
In short: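 HL60 cells, 5000/well in RPMI with 10% FBS, 2 mM L-glutamine and penicillin/streptomycin, treated with a range of concentrations (0.05% DMSO control) for 72 h. MTS/PMS (20:1) was then added and A490 read after 2-4 h, with the cell-free background subtracted. GI50 is the concentration giving 50% viable cells; triplicates, mean of at least two experiments.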

[4] = target: T4, Histone deacetylase 8 (Homo sapiens) (UniProt Q9BY41); assay: Inhibition of human HDAC8 at 100 uM using Z-L-Lys([…]-trifluoroacetyl)-AMC as substrate after 90 mins by fluorescence analysis
T4 sequence (whole entry): T3 sequence (Q9BY41 whole entry)

Homo sapiens = species on record: Homo sapiens; assay: Selectivity ratio of IC50 for class1 HDAC (unknown origin) to IC50 for HDAC6 (unknown origin)
In short: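 Ratio of IC50 HDAC1 (or HDAC8) to IC50 HDAC6. Human recombinant HDAC1/6 were run in Tris-HCl pH 8.0 with NaCl, KCl, MgCl2 and BSA, using ZMAL substrate. HDAC8 was run in KH2PO4/Tris pH 7.5 with Z-L-Lys(ε-trifluoroacetyl)-AMC. All: 90 min at 37 °C, then TSA/trypsin stop for 30 min, fluorescence ex 390/em 460 nm. IC50 is the mean of at least two experiments.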

Histone deacetylase 1 [5] = target: T1, Histone deacetylase 1; assay: Inhibition of human HDAC1 at 10 uM using (Z-(Ac)Lys-AMC) as substrate after 90 mins by fluorescence analysis

T1 sequence (Q13547 whole entry): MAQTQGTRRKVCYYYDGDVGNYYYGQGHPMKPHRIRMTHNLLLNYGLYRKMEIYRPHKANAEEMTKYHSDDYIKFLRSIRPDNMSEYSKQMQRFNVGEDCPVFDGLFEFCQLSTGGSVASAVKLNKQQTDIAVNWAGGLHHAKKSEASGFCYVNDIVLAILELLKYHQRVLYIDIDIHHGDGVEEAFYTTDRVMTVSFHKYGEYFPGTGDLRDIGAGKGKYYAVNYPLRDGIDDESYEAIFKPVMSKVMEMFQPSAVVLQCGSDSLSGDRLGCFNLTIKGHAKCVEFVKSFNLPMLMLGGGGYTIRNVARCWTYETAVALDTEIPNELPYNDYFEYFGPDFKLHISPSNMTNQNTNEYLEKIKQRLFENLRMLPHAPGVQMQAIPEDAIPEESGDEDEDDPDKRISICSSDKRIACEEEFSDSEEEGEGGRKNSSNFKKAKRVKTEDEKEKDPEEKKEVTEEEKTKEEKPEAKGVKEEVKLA

IC50 (Histone deacetylase 1 [1]) [µM]	IC50 [2] [µM]	IC50 (Histone deacetylase 8) [µM]	inhibition [4] [%]	Ratio IC50 (Homo sapiens)	inhibition (Histone deacetylase 1 [5]) [%]	Structure (SMILES)	GI50 ([3]; Homo sapiens, HL-60, 72 h) [µM]	GI50 [3] [µM]
19.6	0.081	30.8				O=C(NO)c1coc(-c2ccc(Cl)cc2)n1		
36.5	0.311	8.13				O=C(NO)c1coc(-c2cccs2)n1		
33.5	2.77	20				O=C(NO)c1noc(-c2ccc(Br)cc2)n1		
23.7	0.11	43.3				O=C(NO)c1coc(-c2ccc(F)cc2)n1	30.1	
93.9	9.37	2.7				O=C(NO)c1coc(C(c2ccccc2)c2ccccc2)n1		
17.5	1.06	36.4				O=C(NO)c1csc(-c2ccc(Br)cc2)n1	11.1	
29.9	0.27	41.9				O=C(NO)c1coc(-c2ccccc2)n1	44.1	
19.1	0.5	10.1				O=C(NO)c1coc(-c2cccc(-c3ccccc3)c2)n1		
25	0.112	38.5				O=C(NO)c1noc(-c2ccccc2)n1		
10.3	1.91	12.1				O=C(NO)c1csc(-c2ccccc2)n1		
14.9	1.31		62			O=C(NO)c1noc(-c2ccc(-c3ccccc3)cc2)n1		
						O=C(CCCCCCC(=O)Nc1ccccc1)NO [VORINOSTAT]		0.08
32.9	0.195	50.9				COc1ccc(-c2nc(C(=O)NO)co2)cc1	29.2	
83.6	2.54	35				O=C(NO)c1csc(Cc2ccccc2)n1		
40.1	0.313	33.9				Cc1ccc(-c2nc(C(=O)NO)co2)cc1		
				10		O=C(CCCCCCNC(=O)c1cnc(N(c2ccccc2)c2ccccc2)nc1)NO		
						O=C(NO)c1coc(-c2ccc(Br)cc2)n1	10.2	
47.7	3.69	12.9				O=C(NO)c1csc(C(c2ccccc2)c2ccccc2)n1		
22.5	0.182	29.1				COc1ccc2cc(-c3nc(C(=O)NO)co3)ccc2c1		
12.2	0.089	26.2				O=C(NO)c1coc(-c2ccc3ccccc3c2)n1	6.3	
22.6	2.18	20.2				O=C(NO)c1coc(-c2ccccc2Br)n1		
82.2	8.85	61.4				O=C(NO)c1csc(-c2cnccn2)n1		
29.5	0.089	27.3				O=C(NO)c1coc(-c2ccc(-c3ccccc3)cc2)n1	5.6	
	0.3				36	O=C(NO)c1csc(-c2cccnc2)n1		
